According to publication PMC9047252 (RSC Advances, 2020):

Columns and labels:
K562/ADR cells [1] = test: CCK-8 antiproliferative assay, K562/ADR; format: cell-based; details: Homo sapiens, 72 h, read-out: IC50 K562/ADR
Method in brief: (§1)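 Cells seeded at 2500–3000 per well and held at 37 °C for 24 h, then exposed in triplicate to a range of test compound concentrations for 72 h, with 0.1% DMSO as control. CCK-8 added and incubated 2 h at 37 °C, then absorbance read at 450 nm. IC50 calculated and given as mean ± SD from three independent experiments.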

K562 cells [2] = test: CCK-8 antiproliferative assay, K562; format: cell-based; details: Homo sapiens, K562, 72 h, read-out: IC50 K562
Method in brief: as §1

K562/ADR cells [3] = test: Intracellular NO, DAF-FM DA, K562/ADR; format: cell-based, human; details: 10c 1, 10, 100 μM, 3 and 7 100 μM, 3 h
Method in brief: (§2)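 Cells exposed to 0.1% DMSO or test compound at 37 °C for 3 h. Harvested, PBS-washed, and loaded with DAF-FM DA (50 μmol L−1) in incubation buffer at 37 °C for 30 min. Washed again, then NO fluorescence read by fluorescence microscopy and microplate reader. Three independent experiments, mean ± SD; Student's t-test against control.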

LO2 cells = test: CCK-8 cytotoxicity assay, LO2; format: cell-based; details: Homo sapiens, L02, 72 h, read-out: IC50 LO2
Method in brief: as §1

K562 cells [4] = test: Western blot analysis, K562; format: cell-based, human; details: 10c 1, 5, 10 μM, 3 10 μM, 24 h
K562/ADR cells [5] = test: Western blot analysis, K562/ADR; format: cell-based, human; details: 10c 1, 5, 10 μM, 3 10 μM, 24 h
K562 cells [6] = test: Intracellular NO, DAF-FM DA, K562; format: cell-based, human; details: 10c 1, 10, 100 μM, 3 and 7 100 μM, 3 h
Method in brief: as §2

HT-29 cells = details: read-out: IC50 in HT-29 cells; cited from earlier work

C[C@H]1[C@H](OC(=O)CCC(=O)O)O[C@@H]2O[C@@]3(C)CC[C@H]4[C@H](C)CC[C@@H]1[C@@]24OO3 [compound 3, artesunate]
IC50 (K562/ADR cells [1]): 36.4 ± 2.9 µM | IC50 (K562 cells [2]): 10.2 ± 0.135 µM | generation of intracellular NO (K562/ADR cells [3]): increased the intracellular NO levels | IC50 (LO2 cells): 19.9 ± 0.331 µM | AKT phosphorylation (K562 cells [4]): clearly reduced the levels of AKT phosphorylation | AMPK and JNK phosphorylation (K562 cells [4]): up-regulated the levels of AMPK and JNK phosphorylation | AKT phosphorylation (K562/ADR cells [5]): clearly reduced the levels of AKT phosphorylation | AMPK and JNK phosphorylation (K562/ADR cells [5]): up-regulated the levels of AMPK and JNK phosphorylation | generation of intracellular NO (K562 cells [6]): increased the intracellular NO levels

Oc1ccc(-c2cc(=S)ss2)cc1 [compound 4, 5-(4-hydroxyphenyl)-3H-1,2-dithiole-3-thione]
IC50 (K562/ADR cells [1]): > 200 µM | IC50 (K562 cells [2]): > 200 µM | IC50 (LO2 cells): > 200 µM

COc1cccc2c1C(=O)c1c(O)c3c(c(O)c1C2=O)C[C@@](O)(C(=O)CO)C[C@@H]3O[C@H]1C[C@H](N)[C@H](O)[C@H](C)O1 [ADR, adriamycin]
IC50 (K562/ADR cells [1]): 9.16 ± 0.658 µM | IC50 (K562 cells [2]): 0.672 ± 0.056 µM | IC50 (LO2 cells): 2.74 ± 0.123 µM

O=C(CCCO[N+](=O)[O-])Oc1ccccc1C(=O)Oc1ccc(-c2cc(=S)ss2)cc1 [NOSH-1]
IC50 (HT-29 cells): 48 nM

C[C@H]1[C@@H](O)O[C@@H]2O[C@@]3(C)CC[C@H]4[C@H](C)CC[C@@H]1[C@@]24OO3 [compound 2, dihydroartemisinin]
IC50 (K562/ADR cells [1]): 28.1 ± 1.09 µM | IC50 (K562 cells [2]): 8.67 ± 0.277 µM | IC50 (LO2 cells): 19.9 ± 1.66 µM

O=[N+]([O-])O[C@@H]1CO[C@H]2[C@@H]1OC[C@@H]2O [compound 7, isosorbide 5-mononitrate]
IC50 (K562/ADR cells [1]): > 200 µM | IC50 (K562 cells [2]): > 200 µM | generation of intracellular NO (K562/ADR cells [3]): increased the intracellular NO levels | IC50 (LO2 cells): > 200 µM | generation of intracellular NO (K562 cells [6]): increased the intracellular NO levels

COC(=O)C[C@](O)(CCCC(C)(C)O)C(=O)O[C@@H]1C(OC)=C[C@]23CCCN2CCc2cc4c(cc2[C@H]13)OCO4 [HHT, homoharringtonine]
IC50 (K562/ADR cells [1]): 3.26 ± 0.082 µM | IC50 (K562 cells [2]): 0.367 ± 0.011 µM | IC50 (LO2 cells): 0.915 ± 0.149 µM

C[C@@H]1CC[C@H]2[C@@H](C)C(=O)O[C@@H]3O[C@@]4(C)CC[C@@H]1[C@]32OO4 [compound 1, Artemisinin]
IC50 (K562/ADR cells [1]): > 200 µM | IC50 (K562 cells [2]): 11.1 ± 0.832 µM | IC50 (LO2 cells): 83.3 ± 1.99 µM
